# According to ChEMBL document CHEMBL4610092, “Cytotoxic Nitrogenated Azaphilones from the Deep-Sea-Derived Fungus Chaetomium globosum MP4-S01-7” (J Nat Prod, 2020):
# Key:
# MGC-803 [1] = assay: Cytotoxicity against human MGC803 cells assessed as reduction in cell viability measured after 72 hrs by CCK8 assay; assay type: functional, cell-based; settings: MGC-803, 72 h
# Outline: (§1)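 MGC803 or AGS cells (RPMI 1640, 10% FBS, 5% CO₂, 37 °C) plated at 3 × 10³ per well overnight, then exposed to 0.1–10 μM for 72 h. Viability was read by CCK8 absorbance at 450 nm, and IC₅₀ was calculated from the concentration series.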
# AGS [2] = assay: Cytotoxicity against human AGS cells assessed as reduction in cell viability measured after 72 hrs by CCK8 assay; assay type: functional, cell-based; outline: as §1
# AGS [3] = assay: Induction of apoptosis in human AGS cells assessed as necrotic cells at 1 uM measured after 48 hrs FITC-A/PE-A staining based flow cytometry (reference value: 1.35 to 2.69%); assay type: functional
# AGS [4] = assay: Induction of apoptosis in human AGS cells assessed as viable cells at 0.5 uM measured after 48 hrs FITC-A/PE-A staining based flow cytometry (reference value: 92.05 to 93.85%); assay type: functional; settings: read-out: Activity
# MGC-803 [5] = assay: Induction of apoptosis in human MGC803 cells assessed as viable cells at 1 uM measured after 48 hrs FITC-A/PE-A staining based flow cytometry (reference value: 94.89 to 96.41%); assay type: functional; settings: MGC-803, 48 h, read-out: Activity
# AGS [6] = assay: Induction of apoptosis in human AGS cells assessed as necrotic cells at 0.5 uM measured after 48 hrs FITC-A/PE-A staining based flow cytometry (reference value: 1.35 to 2.69%); assay type: functional
# MGC-803 [7] = assay: Induction of apoptosis in human MGC803 cells assessed as viable cells at 5 uM measured after 48 hrs FITC-A/PE-A staining based flow cytometry (reference value: 94.89 to 96.41%); assay type: functional; settings: MGC-803, 48 h, read-out: Activity
# MGC-803 [8] = assay: Induction of apoptosis in human MGC803 cells assessed as necrotic cells at 0.2 uM measured after 48 hrs FITC-A/PE-A staining based flow cytometry (reference value: 0.9 to 2.18%); assay type: functional
# AGS [9] = assay: Induction of apoptosis in human AGS cells assessed as late apoptotic cells at 0.5 uM measured after 48 hrs FITC-A/PE-A staining based flow cytometry (reference value: 1.89 to 3.49%); assay type: functional
# MGC-803 [10] = assay: Induction of apoptosis in human MGC803 cells assessed as viable cells at 0.2 uM measured after 48 hrs FITC-A/PE-A staining based flow cytometry (reference value: 94.89 to 96.41%); assay type: functional; settings: MGC-803, 48 h, read-out: Activity
# AGS [11] = assay: Induction of apoptosis in human AGS cells assessed as late apoptotic cells at 1 uM measured after 48 hrs FITC-A/PE-A staining based flow cytometry (reference value: 1.89 to 3.49%); assay type: functional
# AGS [12] = assay: Induction of apoptosis in human AGS cells assessed as necrotic cells at 5 uM measured after 48 hrs FITC-A/PE-A staining based flow cytometry (reference value: 1.35 to 2.69%); assay type: functional
# AGS [13] = assay: Induction of apoptosis in human AGS cells assessed as early apoptotic cells at 0.2 uM measured after 48 hrs FITC-A/PE-A staining based flow cytometry (reference value: 1.77 to 2.91%); assay type: functional
# MGC-803 [14] = assay: Induction of apoptosis in human MGC803 cells assessed as late apoptotic cells at 0.2 uM measured after 48 hrs FITC-A/PE-A staining based flow cytometry (reference value: 0.9 to 2.18%); assay type: functional
# MGC-803 [15] = assay: Induction of apoptosis in human MGC803 cells assessed as early apoptotic cells at 1 uM measured after 48 hrs FITC-A/PE-A staining based flow cytometry (reference value: 0.59 to 3.54%); assay type: functional
# AGS [16] = assay: Induction of apoptosis in human AGS cells measured after 48 hrs FITC-A/PE-A staining based flow cytometry; assay type: functional, cell-based
# AGS [17] = assay: Induction of apoptosis in human AGS cells assessed as late apoptotic cells at 0.2 uM measured after 48 hrs FITC-A/PE-A staining based flow cytometry (reference value: 1.89 to 3.49%); assay type: functional
# AGS [18] = assay: Induction of apoptosis in human AGS cells assessed as early apoptotic cells at 0.5 uM measured after 48 hrs FITC-A/PE-A staining based flow cytometry (reference value: 1.77 to 2.91%); assay type: functional
# AGS [19] = assay: Induction of apoptosis in human AGS cells assessed as necrotic cells at 0.2 uM measured after 48 hrs FITC-A/PE-A staining based flow cytometry (reference value: 1.35 to 2.69%); assay type: functional
# MGC-803 [20] = assay: Induction of apoptosis in human MGC803 cells measured after 48 hrs FITC-A/PE-A staining based flow cytometry; assay type: functional, cell-based
# AGS [21] = assay: Induction of apoptosis in human AGS cells assessed as viable cells at 1 uM measured after 48 hrs FITC-A/PE-A staining based flow cytometry (reference value: 92.05 to 93.85%); assay type: functional; settings: read-out: Activity
# MGC-803 [22] = assay: Induction of apoptosis in human MGC803 cells assessed as early apoptotic cells at 5 uM measured after 48 hrs FITC-A/PE-A staining based flow cytometry (reference value: 0.59 to 3.54%); assay type: functional
# MGC-803 [23] = assay: Induction of apoptosis in human MGC803 cells assessed as viable cells at 0.5 uM measured after 48 hrs FITC-A/PE-A staining based flow cytometry (reference value: 94.89 to 96.41%); assay type: functional; settings: MGC-803, 48 h, read-out: Activity
# AGS [24] = assay: Induction of apoptosis in human AGS cells assessed as viable cells at 5 uM measured after 48 hrs FITC-A/PE-A staining based flow cytometry (reference value: 92.05 to 93.85%); assay type: functional; settings: read-out: Activity
# MGC-803 [25] = assay: Induction of apoptosis in human MGC803 cells assessed as late apoptotic cells at 0.5 uM measured after 48 hrs FITC-A/PE-A staining based flow cytometry (reference value: 0.9 to 2.18%); assay type: functional
# AGS [26] = assay: Induction of apoptosis in human AGS cells assessed as early apoptotic cells at 1 uM measured after 48 hrs FITC-A/PE-A staining based flow cytometry (reference value: 1.77 to 2.91%); assay type: functional
# MGC-803 [27] = assay: Induction of apoptosis in human MGC803 cells assessed as early apoptotic cells at 0.2 uM measured after 48 hrs FITC-A/PE-A staining based flow cytometry (reference value: 0.59 to 3.54%); assay type: functional
# MGC-803 [28] = assay: Induction of apoptosis in human MGC803 cells assessed as necrotic cells at 0.5 uM measured after 48 hrs FITC-A/PE-A staining based flow cytometry (reference value: 0.9 to 2.18%); assay type: functional
# AGS [29] = assay: Induction of apoptosis in human AGS cells assessed as viable cells at 0.2 uM measured after 48 hrs FITC-A/PE-A staining based flow cytometry (reference value: 92.05 to 93.85%); assay type: functional; settings: read-out: Activity
# AGS [30] = assay: Induction of apoptosis in human AGS cells assessed as early apoptotic cells at 5 uM measured after 48 hrs FITC-A/PE-A staining based flow cytometry (reference value: 1.77 to 2.91%); assay type: functional
# MGC-803 [31] = assay: Induction of apoptosis in human MGC803 cells assessed as late apoptotic cells at 1 uM measured after 48 hrs FITC-A/PE-A staining based flow cytometry (reference value: 0.67 to 0.82%); assay type: functional
# MGC-803 [32] = assay: Induction of apoptosis in human MGC803 cells assessed as late apoptotic cells at 5 uM measured after 48 hrs FITC-A/PE-A staining based flow cytometry (reference value: 0.67 to 0.82%); assay type: functional
# MGC-803 [33] = assay: Induction of apoptosis in human MGC803 cells assessed as necrotic cells at 1 uM measured after 48 hrs FITC-A/PE-A staining based flow cytometry (reference value: 0.9 to 2.18%); assay type: functional
# AGS [34] = assay: Induction of apoptosis in human AGS cells assessed as late apoptotic cells at 5 uM measured after 48 hrs FITC-A/PE-A staining based flow cytometry (reference value: 1.89 to 3.49%); assay type: functional
# MGC-803 [35] = assay: Induction of apoptosis in human MGC803 cells assessed as early apoptotic cells at 0.5 uM measured after 48 hrs FITC-A/PE-A staining based flow cytometry (reference value: 0.59 to 3.54%); assay type: functional
# MGC-803 [36] = assay: Induction of apoptosis in human MGC803 cells assessed as necrotic cells at 5 uM measured after 48 hrs FITC-A/PE-A staining based flow cytometry (reference value: 0.9 to 2.18%); assay type: functional
compound,measurement,setting,value
CC(=O)O[C@H]1C(=O)[C@@]2(C)[C@H]([C@H](OC(=O)c3ccccc3)[C@]3(O)C[C@H](OC(=O)[C@H](O)[C@@H](NC(=O)c4ccccc4)c4ccccc4)C(C)=C1C3(C)C)[C@]1(OC(C)=O)CO[C@@H]1C[C@@H]2O [PACLITAXEL],IC50,MGC-803 [1],3800 nM
C/C=C(\C)C(=O)C1=C2C3=CN(CC=C(C)C)C(/C=C/[C@@H](C)CC)=CC3=C(Cl)C(=O)[C@@]2(C)OC1=O,IC50,AGS [2],2000 nM
same,IC50,MGC-803 [1],6800 nM
CC[C@H](C)/C=C/C1=CC2=C(Cl)C(=O)[C@@]3(C)OC(=O)C(C(=O)[C@H](C)[C@@H](C)O)=C3C2=CN1C/C=C(\C)CCC=C(C)C,Activity,AGS [3],5.05%
same,viability at 0.5 µM,AGS [4],88.1%
same,viability at 1 µM,MGC-803 [5],85%
same,Activity,AGS [6],2.92%
same,viability at 5 µM,MGC-803 [7],6.51%
same,Activity,MGC-803 [8],0.7%
same,IC50,AGS [2],120 nM
same,Activity,AGS [9],5.54%
same,viability at 0.2 µM,MGC-803 [10],96.1%
same,IC50,MGC-803 [1],780 nM
same,Activity,AGS [11],23.07%
same,Activity,AGS [12],1.67%
same,Activity,AGS [13],3.16%
same,Activity,MGC-803 [14],0.41%
same,Activity,MGC-803 [15],1.33%
same,Activity,AGS [16],Dose-dependent effect
same,Activity,AGS [17],4.34%
same,Activity,AGS [18],3.49%
same,Activity,AGS [19],2.94%
same,Activity,MGC-803 [20],Dose-dependent effect
same,viability at 1 µM,AGS [21],53.3%
same,Activity,MGC-803 [22],0.25%
same,viability at 0.5 µM,MGC-803 [23],96.1%
same,viability at 5 µM,AGS [24],9.55%
same,Activity,MGC-803 [25],0.63%
same,Activity,AGS [26],18.59%
same,Activity,MGC-803 [27],2.79%
same,Activity,MGC-803 [28],0.73%
same,viability at 0.2 µM,AGS [29],89.6%
same,Activity,AGS [30],2.33%
same,Activity,MGC-803 [31],6.91%
same,Activity,MGC-803 [32],91.5%
same,Activity,MGC-803 [33],6.78%
same,Activity,AGS [34],86.44%
same,Activity,MGC-803 [35],2.55%
same,Activity,MGC-803 [36],1.74%
C/C=C(\C)C(=O)C1=C2C3=COC(/C=C/[C@@H](C)CC)=CC3=C(Cl)C(=O)[C@@]2(C)OC1=O [CHAETOVIRIDIN E],IC50,AGS [2],> 10000 nM
same,IC50,MGC-803 [1],> 10000 nM
CCC(=O)C1=C2C3=CN(C/C=C(\C)CCC=C(C)C)C(/C=C/[C@@H](C)CC)=CC3=C(Cl)C(=O)[C@@]2(C)OC1=O,IC50,AGS [2],1200 nM
same,IC50,MGC-803 [1],2200 nM
CCC(=O)C1=C2C3=CN(CC=C(C)C)C(/C=C/[C@@H](C)CC)=CC3=C(Cl)C(=O)[C@@]2(C)OC1=O,IC50,AGS [2],> 10000 nM
same,IC50,MGC-803 [1],5800 nM
CC[C@H](C)/C=C/C1=CC2=C(Cl)C(=O)[C@@]3(C)OC(=O)C(C(=O)[C@@H](C)[C@@H](C)O)=C3C2=CN1CC=C(C)C,IC50,AGS [2],2900 nM
same,IC50,MGC-803 [1],3000 nM
C/C=C(\C)C(=O)C1=C2C3=CN(C/C=C(\C)CCC=C(C)C)C(/C=C/[C@@H](C)CC)=CC3=C(Cl)C(=O)[C@@]2(C)OC1=O,IC50,AGS [2],120 nM
same,IC50,MGC-803 [1],720 nM
CC[C@H](C)/C=C/C1=CC2=C(Cl)C(=O)[C@@]3(C)OC(=O)C(C(=O)[C@@H](C)[C@@H](C)O)=C3C2=CO1 [CHAETOVIRIDIN A],IC50,AGS [2],> 10000 nM
same,IC50,MGC-803 [1],> 10000 nM
CC[C@H](C)/C=C/C1=CC2=C(Cl)C(=O)[C@@]3(C)OC(=O)C(C(=O)[C@H](C)[C@@H](C)O)=C3C2=CN1CC=C(C)C,IC50,AGS [2],6500 nM
same,IC50,MGC-803 [1],2700 nM
